From paper PMC7376976 (Bioorganic & medicinal chemistry letters, 2020)

Assays:
ΔFosB homodimer = biological target: T1, ΔFosB homodimer (Homo sapiens, UniProt P53539); assay type: binding
T1 sequence (P53539 1-237 isoform P53539-11): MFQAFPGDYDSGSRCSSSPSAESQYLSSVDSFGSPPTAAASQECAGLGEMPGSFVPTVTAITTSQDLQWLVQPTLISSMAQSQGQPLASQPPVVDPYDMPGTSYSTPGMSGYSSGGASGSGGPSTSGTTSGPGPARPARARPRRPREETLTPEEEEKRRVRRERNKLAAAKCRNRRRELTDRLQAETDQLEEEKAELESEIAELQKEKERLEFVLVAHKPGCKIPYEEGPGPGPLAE
Outline: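 Test compound serially diluted (10 concentrations, 0–200 μM, quadruplicate). Annealed 19-mer cdk5 AP-1 duplex, TAMRA-labelled at both 5′ ends, added at 25 nM in 20 mM HEPES pH 7.5, 50 mM NaCl for 5 min. ΔFosB then added at 320 nM (as monomers) for 15 min. FP read at excitation 530 or 540 nm, emission 590 nm. Four-parameter IC50; mean ± SD of two independent days.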

ΔFosB/JunD heterodimer = biological target: T2, ΔFosB/JunD heterodimer (Homo sapiens, UniProt P17535+P53539); assay type: binding
T2 sequence (P53539 1-237 isoform P53539-11): T1 sequence (P53539 1-237 isoform P53539-11)
T2 sequence (P17535 1-347): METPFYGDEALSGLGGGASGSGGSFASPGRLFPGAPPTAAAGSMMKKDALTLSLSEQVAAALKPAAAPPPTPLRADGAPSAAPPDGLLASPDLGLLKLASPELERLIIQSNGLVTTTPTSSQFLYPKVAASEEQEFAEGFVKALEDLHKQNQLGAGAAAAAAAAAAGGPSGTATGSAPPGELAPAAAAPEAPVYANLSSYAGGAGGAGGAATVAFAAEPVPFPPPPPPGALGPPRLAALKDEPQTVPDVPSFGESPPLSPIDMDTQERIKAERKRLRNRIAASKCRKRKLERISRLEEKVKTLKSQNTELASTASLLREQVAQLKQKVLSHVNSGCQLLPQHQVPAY
Outline: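 Annealed 19-mer cdk5 AP-1 duplex, TAMRA-labelled at both 5′ ends, used at 25 nM in 20 mM HEPES pH 7.5, 150 mM NaCl. Added to test compound (10 concentrations, 0–200 μM, quadruplicate) for 5 min, then ΔFosB/JunD at 280 nM (as monomers) for 15 min. FP read at excitation 530/540 nm, emission 590 nm. Oligo-only wells set 100% inhibition. Four-parameter IC50; mean ± SD of two days.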

Row | Structure (SMILES) | activity in FP-assay against ΔFosB homodimers (in words) (ΔFosB homodimer) | activity in FP-assay against ΔFosB/JunD heterodimers (in words) (ΔFosB/JunD heterodimer)
1 | CCOC(=O)c1nc2c(C)cccc2c2c1CCC2 [Compound 20] | little activity even at 100 μM or higher | little activity even at 100 μM or higher
2 | Cc1cccc2c3c(c(C(=O)O)nc12)CCC3 [Compound 21] | little activity even at 100 μM or higher | little activity even at 100 μM or higher

The next lines start with the values.

Row | activity in FP-assay against ΔFosB homodimers (in words) (ΔFosB homodimer) | activity in FP-assay against ΔFosB/JunD heterodimers (in words) (ΔFosB/JunD heterodimer) | Structure (SMILES)
3 | lacked significant activity | lacked significant activity | COc1cccc2c1N(C(C)=O)C(C(=O)O)C1CC=CC21 (stereo not shown) [Compound 13]
4 | lacked significant activity | lacked significant activity | COc1cccc2c1NC(C(=O)O)C1CCCC21 (stereo not shown) [Compound 14]
5 | lacked activity | lacked activity | COc1cc(OC)c2c(C(=O)O)nc3c(OC)cccc3c2c1 [Compound 25]
